In ChEMBL document CHEMBL4033797, “Discovery of [ cis-3-({(5 R)-5-[(7-Fluoro-1,1-dimethyl-2,3-dihydro-1 H-inden-5-yl)carbamoyl]-2-methoxy-7,8-dihydro-1,6-naphthyridin-6(5 H)-yl}carbonyl)cyclobutyl]acetic Acid (TAK-828F) as a Potent, Selective, and Orally Available Novel Retinoic Acid Receptor-Related Orphan Receptor γt Inverse …” (J Med Chem, 2018):
The source made the active and inactive calls. No cut-off for these calls is given here.

How the values were obtained:
[1] = Oral bioavailability in mouse at 1 mg/kg administered via cassette dosing; format: ADME, organism-based; details: in vivo
How it was run: (§1)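 Mice received a single oral 1 mg/kg dose in cassette format. Plasma was sampled over 8 h for Cmax, Tmax, AUC0–8h, MRT and oral bioavailability (F). Values are means of three determinations.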

[2] = AUC (0 to 8 hrs) in mouse at 1 mg/kg, po administered via cassette dosing; format: ADME, organism-based; design: time < 8 hr, dose 1 mg/kg, route oral; details: in vivo; how it was run: as §1
[3] = Lipophilicity, log D of the compound at pH 7.4; format: physicochemical; details: buffer
Mus musculus [4] = experiment: In vivo inverse agonist activity at RORgammat in po dosed C57BL/6 mouse assessed as inhibition of IL-23-induced IL-17A cytokine expression; format: functional
[5] = Cmax in mouse at 1 mg/kg, po administered via cassette dosing; format: ADME, organism-based; design: dose 1 mg/kg, route oral; details: in vivo; how it was run: as §1
Mus musculus [6] = experiment: (§2) Anti-inflammatory activity against MOG (35 to 55 residues)-induced EAE C57BL/6 mouse model assessed as inhibition of development of clinical symptoms at 1 mg/kg, administered bid via oral gavage measured after 28 days post Mycobacterium tuberculosis H37Ra/ MOG (35 to 55 residues)/pertussis toxin immunization; format: functional; details: C57BL/6, po, 672 h
How it was run: (§3)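 Mice immunized with MOG peptide received oral drug in 0.5% methylcellulose vehicle bid for 28 days. EAE clinical score was recorded from day 0 to day 28, along with cumulative clinical score. Groups were 12 MOG-immunized mice per group plus 4 healthy controls, reported as mean ± S.E. Comparison was against vehicle-treated immunized controls by one-tailed Shirley-Williams test (p<0.025).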

Mus musculus [7] = experiment: as §2, with “3” for “1”; format: functional; details: C57BL/6, po, 672 h; how it was run: as §3
Mus musculus [8] = experiment: Anti-inflammatory activity against IL-23 induced po dosed mouse psoriasis model; format: functional, organism-based
Mus musculus [9] = experiment: In vivo inverse agonist activity at RORgammat in po dosed C57BL/6 mouse assessed as inhibition of IL-23-induced IL-17A expression administered as bid; format: functional, organism-based
How it was run: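 Mice were dosed orally twice daily at 0.3, 1 and 3 mg/kg. IL-17A expression induced by IL-23 was then measured, and an effective dose was derived from the dose–response.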

[10] = target: T1, Nuclear receptor ROR-beta (Homo sapiens, UniProt Q92753); experiment: Inverse agonist activity at human RORbeta expressed in human Jurkat cells assessed as inhibition of transcriptional activity after 10 mins by human IL-17 ROR response element driven-bright-glo luciferase reporter gene assay; format: cell-based
T1 sequence (Q92753 whole entry): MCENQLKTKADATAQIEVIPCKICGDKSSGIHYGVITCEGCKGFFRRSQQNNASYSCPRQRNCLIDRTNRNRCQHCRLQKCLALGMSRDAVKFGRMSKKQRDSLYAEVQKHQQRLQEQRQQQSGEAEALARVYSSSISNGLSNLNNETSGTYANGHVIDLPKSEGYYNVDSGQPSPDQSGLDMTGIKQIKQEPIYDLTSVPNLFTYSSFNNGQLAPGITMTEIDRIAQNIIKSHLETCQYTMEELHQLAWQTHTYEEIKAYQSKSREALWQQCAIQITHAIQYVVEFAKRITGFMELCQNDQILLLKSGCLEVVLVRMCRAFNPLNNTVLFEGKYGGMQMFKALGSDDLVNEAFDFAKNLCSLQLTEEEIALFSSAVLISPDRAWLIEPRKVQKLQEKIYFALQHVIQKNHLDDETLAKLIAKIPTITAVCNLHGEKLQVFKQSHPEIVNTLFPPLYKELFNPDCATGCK
How it was run: (§4)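 Cell-based reporter assay in human Jurkat cells carrying human RORα or RORβ. Inhibition of transcriptional activity was read as luciferase activity and reported as IC50.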

[11] = target: T2, Nuclear receptor ROR-alpha (Homo sapiens, UniProt P35398); experiment: Inverse agonist activity at human RORalpha expressed in human Jurkat cells assessed as inhibition of transcriptional activity after 10 mins by human IL-17 ROR response element driven-bright-glo luciferase reporter gene assay; format: cell-based; how it was run: as §4
T2 sequence (P35398 whole entry): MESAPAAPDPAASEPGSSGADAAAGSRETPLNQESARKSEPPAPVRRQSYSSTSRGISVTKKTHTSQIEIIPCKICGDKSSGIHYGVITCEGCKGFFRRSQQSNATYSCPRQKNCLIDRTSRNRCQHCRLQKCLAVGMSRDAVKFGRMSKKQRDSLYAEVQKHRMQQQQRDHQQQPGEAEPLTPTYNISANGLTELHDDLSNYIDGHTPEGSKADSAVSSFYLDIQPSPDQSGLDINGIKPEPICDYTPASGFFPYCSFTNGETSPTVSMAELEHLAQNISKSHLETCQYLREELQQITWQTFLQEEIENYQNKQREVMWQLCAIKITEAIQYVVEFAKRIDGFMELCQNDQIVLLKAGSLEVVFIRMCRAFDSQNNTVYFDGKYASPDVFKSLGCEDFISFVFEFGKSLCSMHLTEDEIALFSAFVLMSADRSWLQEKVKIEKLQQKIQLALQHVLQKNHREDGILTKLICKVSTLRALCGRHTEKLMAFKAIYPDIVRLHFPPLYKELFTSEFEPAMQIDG

Mus musculus [12] = experiment: Anti-inflammatory activity in activated T cell transfer po dosed mouse colitis model; format: functional, organism-based
[13] = Tmax in mouse at 1 mg/kg, po administered via cassette dosing; format: ADME, organism-based; details: in vivo; how it was run: as §1
[14] = MRT in mouse at 1 mg/kg, po administered via cassette dosing; format: ADME, organism-based; details: in vivo; how it was run: as §1

## COc1ccc2c(n1)CCN(C(=O)CCCC(=O)O)[C@H]2C(=O)Nc1cc(F)c([Si](C)(C)C)c(F)c1
[1]
  bioavailability: 51%
[2]
  AUC(0-t) at 8 h: 2880 ng·h/mL
[3]
  logD: 4.04

## COc1ccc2c(c1)CCN(C(=O)CCCC(=O)O)[C@H]2C(=O)Nc1cc(F)c2c(c1)CCC2(C)C
[1]
  bioavailability: 91%
[2]
  AUC(0-t) at 8 h: 3440 ng·h/mL
[3]
  logD: 3.37
Mus musculus [4]
  inhibition: Dose-dependent effect

## COc1ccc2c(n1)CCN(C(=O)N1CC(CC(=O)O)C1)[C@H]2C(=O)Nc1cc(F)c2c(c1)CCC2(C)C
[3]
  logD: 3.42

## COc1ccc2c(c1)CCN(C(=O)CCCC(=O)O)[C@H]2C(=O)Nc1cc(F)c(C(C)(C)C)c(F)c1
[1]
  bioavailability: 62%
[2]
  AUC(0-t) at 8 h: 2840 ng·h/mL
[3]
  logD: 3.77

## COc1ccc2c(n1)CCN(C(=O)[C@H]1C[C@H](C(=O)O)C1)[C@H]2C(=O)Nc1cc(F)c2c(c1)CCC2(C)C
[3]
  logD: 3.46

## COc1ccc2c(n1)CCN(C(=O)[C@H]1C[C@H](CC(=O)O)C1)[C@H]2C(=O)Nc1cc(F)c2c(c1)CCC2(C)C
[3]
  logD: 3.54

## COc1ccc2c(n1)CCN(C(=O)C[C@H]1C[C@@H](C(=O)O)C1)[C@H]2C(=O)Nc1cc(F)c2c(c1)CCC2(C)C
[3]
  logD: 3.51

## COc1ccc2c(n1)CCN(C(=O)[C@H]1C[C@@H](C(=O)O)C1)[C@H]2C(=O)Nc1cc(F)c2c(c1)CCC2(C)C
[3]
  logD: 3.39

## COc1ccc2c(n1)CCN(C(=O)[C@H]1C[C@@H](CC(=O)O)C1)[C@H]2C(=O)Nc1cc(F)c2c(c1)CCC2(C)C
[5]
  Cmax: 1560 ng/mL
Mus musculus [6]
  inhibition in vivo at 1 mg/kg: 50%
Mus musculus [7]
  inhibition in vivo at 3 mg/kg: 44%
Mus musculus [8]
  Activity: Active
[2]
  AUC(0-t) at 8 h: 10100 ng·h/mL
Mus musculus [9]
  inhibition: Dose-dependent effect
[10]
  IC50: ≥ 30 µM
[3]
  logD: 3.53
[11]
  IC50: ≥ 30 µM
Mus musculus [12]
  Activity: Active
[13]
  Tmax: 2.3 h
[14]
  MRT: 4.1 h

## COc1ccc2c(n1)CCN(C(=O)C1CN(CC(=O)O)C1)[C@H]2C(=O)Nc1cc(F)c2c(c1)CCC2(C)C
[3]
  logD: 3.39

## COc1ccc2c(n1)CCN(C(=O)CCCC(=O)O)[C@H]2C(=O)Nc1cc(F)c2c(c1)CCC2(C)C
[1]
  bioavailability: 58%
[2]
  AUC(0-t) at 8 h: 2620 ng·h/mL
[3]
  logD: 3.39
Mus musculus [4]
  inhibition: Dose-dependent effect

## COc1ccc2c(c1)CCN(C(=O)CCCC(=O)O)[C@H]2C(=O)Nc1cc(F)c([Si](C)(C)C)c(F)c1
[3]
  logD: 3.96
Mus musculus [4]
  inhibition: Dose-dependent effect
Mus musculus [4]; C57BL/6, po
  ED80: 7.6 mg/kg

## COc1ccc2c(n1)CCN(C(=O)C[C@H]1C[C@H](C(=O)O)C1)[C@H]2C(=O)Nc1cc(F)c2c(c1)CCC2(C)C
[3]
  logD: 3.49

## COCC(C)(C)c1c(F)cc(NC(=O)[C@H]2c3ccc(OC)cc3CCN2C(=O)CCCC(=O)O)cc1F
[1]
  bioavailability: 78%
[2]
  AUC(0-t) at 8 h: 389 ng·h/mL
[3]
  logD: 3.16
